Key:
[1] = Biodistribution of Pt in A375M tumor-bearing mice; format: in vivo; conditions: 1 mg/kg Pt IV, 24 h post injection
[2] = Toxicity and pathology studies; format: in vivo, mice
Outline: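 Female athymic nude mice (5–6 wk, 18–22 g) were dosed IV weekly during therapeutic treatment. Mice for histology received four doses of 1 mg/kg each. Serum AST, ALT and BUN were measured, with BUN taken 7 days after the last dose. Heart, liver, spleen, lung and kidney were formalin-fixed, H&E-stained and imaged by light microscopy. Data are mean ± SEM, compared by one-way ANOVA.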

[3] = cited from earlier work
[4] = cited from earlier work; remark: listed apart in the source

## [NH2][Pt]([NH2])([Cl])[Cl] [CDDP, cisplatin]
[1]
  accumulation in tumors, injected dose (ID) per gram: 1.2 % ID/g
[2]; four doses, 1 mg/kg each
  nephrotoxicity (kidney H&E histology): glomeruloscelorsis, tubular cell atrophy, and cystic dilatation of renal tubes
[2]; measured 7 days after the last treatment
  BUN versus control group: no significant difference
[2]; serum, after treatment
  ALT: fell within the normal range
  AST: fell within the normal range

## [NH2][Pt]([NH2])([I])[I] [CDDP-I, iodinated cisplatin]
[3]
  anti-tumor efficacy: ineffective
[4]
  solubility in water and organic solvents: insolubility
